From ChEMBL document CHEMBL1177752, “Trigoxyphins A-G: diterpenes from Trigonostemon xyphophylloides” (J Nat Prod, 2010)

Tests used:
Format in all cases: functional, cell-based
Bel-7402 = assay: Cytotoxicity against human Bel7402 cells after 72 hrs by SRB assay; conditions: Bel-7402, 72 h
HL-60 = assay: Cytotoxicity against human HL60 cells after 72 hrs by MTT assay; conditions: HL-60, 72 h
Summary of the method: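 Cells plated in culture medium in 96-well plates, then treated in triplicate with graded compound concentrations for 72 h at 37 °C. MTT (5 mg/mL solution) added for 4 h, followed by 10% SDS/5% isobutanol/12 mM HCl solubilizer.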

A549 = assay: Cytotoxicity against human A549 cells after 72 hrs by SRB assay; conditions: A549, 72 h

Structure (SMILES)	IC50 (Bel-7402)	IC50 (HL-60)	IC50 (A549)
C=C(C)[C@@]1(O)[C@@H]2OC3(c4ccccc4)O[C@H]1[C@@H](C)[C@@]1(O3)[C@H]2[C@H](OC(C)=O)[C@](C)(OC(=O)c2ccccc2)[C@@H](OC(C)=O)[C@@]2(O)[C@H]1C[C@H](C)[C@@H]2OC(C)=O [TRIGOXYPHIN D]	> 10 µM	–	–
COc1cccc2c1C(=O)c1c(O)c3c(c(O)c1C2=O)C[C@@](O)(C(=O)CO)C[C@@H]3O[C@H]1C[C@H](N)[C@H](O)[C@H](C)O1 [DOXORUBICIN]	0.12 µM	0.04 µM	0.17 µM
Cc1cc2c(cc1O)C1=CC(=O)[C@@H](O)C(C)(C)C1CC2=O (some centres undefined) [TRIGOXYPHIN G]	> 10 µM	–	–
C=C(C)[C@@]12OC3(c4ccccc4)O[C@@H]1[C@@H]1[C@H](OC(C)=O)[C@@](C)(OC(=O)c4ccccc4)[C@@H](OC(C)=O)[C@@]4(O)[C@@H](C[C@H](C)[C@@H]4OC(C)=O)[C@@]1(O3)[C@H](C)[C@@H]2O [TRIGOXYPHIN F]	> 10 µM	–	–
C=C(C)[C@@]12OC3(c4ccccc4)O[C@@H]1[C@@H]1[C@@H]4O[C@]4(C)[C@@H](O)[C@]4(O)C(=O)[C@@H](C)C[C@H]4[C@@]1(O3)[C@H](C)[C@@H]2OC(=O)c1ccccc1 [TRIGOXYPHIN B]	> 10 µM	0.49 µM	4.9 µM
C=C(C)[C@@]1(OC(C)=O)[C@@H]2OC3(c4ccccc4)O[C@H]1[C@@H](C)[C@@]1(O3)[C@H]2[C@H](OC(C)=O)[C@](C)(OC(=O)c2ccccc2)[C@@H](OC(C)=O)[C@@]2(O)[C@H]1C[C@H](C)[C@@H]2OC(C)=O [TRIGOXYPHIN E]	> 10 µM	–	–
C=C(C)[C@@]12OC3(c4ccccc4)O[C@@H]1[C@@H]1[C@@H]4O[C@]4(C)[C@@H](O)[C@]4(O)C(=O)C(C)=C[C@H]4[C@@]1(O3)[C@H](C)[C@@H]2OC(=O)c1ccccc1 [TRIGOXYPHIN A]	> 10 µM	0.27 µM	7.5 µM
C=C(C)[C@@]12OC3(c4ccccc4)O[C@@H]1[C@@H]1[C@@H]4O[C@]4(C)[C@@H](OC(C)=O)[C@]4(O)C(=O)[C@@H](C)C[C@H]4[C@@]1(O3)[C@H](C)[C@@H]2OC(=O)c1ccccc1 [TRIGOXYPHIN C]	> 10 µM	–	–
